# Source: PubChem (several laboratories)
# Compounds with a hit are over-represented: about 1.4% of the library has one in this group of screens.
# Rev-erbA mod – Rev-erb alpha (human) modulation; AID 1259318; actives 0.79% (n = 370,000); activity, % at 10 µM; P20393; Rev-erbα–FITC-DNA binding, fluorescence polarization, 90 min;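 active means activity above about 14%, limit read from the data; passing the limit was not always enough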;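 further: 0% = DMSO wells with 35 nM protein and 100% = DMSO wells with 750 nM protein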
# NR2E3 ag-1 – human photoreceptor-specific nuclear receptor agonism. CHO-S Gal4-NCOR/VP16-NR2E3 two-hybrid, luciferase. inhibition of corepressor binding, % at 3.98 µM. actives 0.35% (n = 360,000). AID 602229;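 active means inhibition above the mean of all tested compounds plus 3 SD, cut at about 70% in these data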;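 further: 0% = DMSO with NR2E3 transfected cells and 100% = cells lacking NR2E3 construct; higher means lower luciferase signal from less NR2E3 corepressor binding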
# Target sequence (Q9Y5X4 whole entry, looked up, the tested form may be a part): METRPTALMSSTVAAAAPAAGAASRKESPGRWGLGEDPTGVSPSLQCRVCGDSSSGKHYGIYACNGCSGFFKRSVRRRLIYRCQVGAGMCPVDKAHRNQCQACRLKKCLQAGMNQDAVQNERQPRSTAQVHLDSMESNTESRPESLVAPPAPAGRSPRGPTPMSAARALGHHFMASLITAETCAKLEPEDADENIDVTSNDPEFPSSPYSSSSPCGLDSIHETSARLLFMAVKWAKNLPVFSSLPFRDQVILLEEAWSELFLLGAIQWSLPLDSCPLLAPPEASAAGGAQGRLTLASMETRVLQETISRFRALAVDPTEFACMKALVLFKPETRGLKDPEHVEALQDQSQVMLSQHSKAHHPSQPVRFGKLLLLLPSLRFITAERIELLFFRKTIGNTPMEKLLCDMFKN
# NR2E3 ag-2 – activates human photoreceptor nuclear receptor NR2E3; actives 0.12% (n = 320,000); AID 2300; Q9Y5X4; inhibition of corepressor binding, % at 4.78 µM; GST-NR2E3/biotin-RetCOR TR-FRET, 1536-well;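 active means percent inhibition above the cutoff of mean plus 3 SD of all tested compounds, set per screening campaign, cut at about 20% in these data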;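 further: 0% = DMSO wells and 100% = biotin wells as full block of FRET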
#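 Test system: GST-NR2E3 and biotin-RetCOR proteins | Quantity: 1.35 nM GST-tagged NR2E3 final | Medium: Tris pH 7.5 | Also added: 7 nM biotin-RetCOR | Dosing: Compound at 4.8 µM, single dose | Timing: 5 h at 4 °C | Detection: Time-resolved FRET | Read-out basis: Percent inhibition | Benchmarks: Biotin wells as high control, 0.6% DMSO wells as low control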
# PG9 binder – PG9 antibody binding by small molecule; actives 0.43% (n = 360,000); TR-FRET gp120-PG9 antibody binding; inhibition, % at 6.7 µM; in the data active means inhibition above about 8.5%
# NR1D1 mod conf – confirmation of modulators of human Rev-erb alpha DNA binding; shares compounds with Rev-erbA mod; Rev-erb alpha FITC-DNA binding, fluorescence polarization, 90 min; activation, % at 25 µM; actives 61% (n = 3,000); AID 1259319;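 active means activation at or above a set limit, or at least 3 SD above the negative control mean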;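 further: 0% = 35 nM protein with DMSO and 100% = 750 nM protein high control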
# RORg DNA counter – RORgamma DNA-binding activity, dose-response counter-screen | AID 1259320 | actives 8% (n = 910) | IC50, µM | shares compounds with Rev-erbA mod | purified RORgamma protein-FITC-DNA binding, fluorescence polarization;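 active means Compounds whose fitted half-maximal concentration for disrupting protein-DNA binding is below 10 micromolar; the record names Rev-erb in its text, so the target is in doubt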
# * hit, by the source's call; · = not tested or not shown.
SMILES,Rev-erbA mod,NR2E3 ag-1,NR2E3 ag-2,PG9 binder,NR1D1 mod conf,others
Clc1ccc(OCCOc2ccc(Br)nc2Br)c(Cl)c1,3,·,·,·,·,
COc1ccc(C2NC(=O)NC(C)=C2C(=O)OC2CCCCC2)cc1 (stereo unspecified),-2,-24,·,1,·,
COc1ccc2c(c1)CN1C(=O)N(Cc3ccccc3)S(=O)(=O)CC21 (stereo unspecified),3,·,·,·,·,
FC(F)(F)c1cc(-c2cccs2)nc2cc(-c3ccccc3)nn12,33*,3,1,6,14,
O=C(Nc1ccc(F)cc1)c1sc2cc(C(F)(F)F)cnc2c1-c1cccs1,49*,-19,-7,-13,21*,
CN1Cc2nnn(Cc3ccccc3)c2-c2cc(N3CCCCC3)ccc2S1(=O)=O,1,·,·,·,·,
COC(=O)Cn1cnc2c(cnn2-c2ccc(OC)cc2)c1=O,-3,-45,3,-1,·,
O=C(CSc1nnc2scc(-c3ccccc3)n12)Nc1nsc(-c2ccccc2)n1,44*,-2,-244,·,39*,RORg DNA counter=>40
O=C(NC1CCSc2ccccc21)c1ccc(F)cc1 (stereo unspecified),-1,-1,3,1,·,
CCOC(Cn1c(SCc2cc(C(C)=O)ccc2OC)nc2ccccc2c1=O)OCC,34*,-21,2,0,34*,RORg DNA counter=>40
COc1ccc(CCn2c(-c3ccc(F)cc3)nc3c(c(=O)c4ccccc4n3C)c2=O)cc1OC,41*,-34,-2,1,16,
C[C@H]1[C@H](NC(=O)c2ccc(C(F)(F)F)cc2)CC[C@@]23CCCN2C(=O)CCC[C@@H]13,0,·,·,·,·,
CCC1(c2ccc(F)cc2)NC(=O)N(CC(=O)Nc2ccc(-c3nc4ccc(C)cc4s3)cc2)C1=O (stereo unspecified),41*,-132,-2,3,11,
COc1cc2ccccc2cc1C(=O)Nc1ccc(Cl)cn1,31*,-42,2,0,17,
CSc1nc2cc(C)nn2c(-c2ccc(C(C)(C)C)cc2)c1C#N,44*,-15,4,-2,12,
CSc1nc2c([nH]1)c(=S)n(C)c(=O)n2C,-4,33,·,-4,·,
Cc1ccc2nc(-c3ccc(NC(=O)CN4CCN(c5ccccn5)CC4)cc3)sc2c1,21*,-112,-2,0,13,
CC(=O)Nc1ccc(S(=O)(=O)N2C(=O)c3cccc4cccc2c34)cc1,33*,·,0,-2,3,
CC(=O)OCC(=O)Nc1ccc([N+](=O)[O-])cc1Cl,-7,-21,2,-3,·,
Cc1ccc(-c2nc3c(C)cc(Br)cn3c2Cc2cccc(F)c2)cc1,21*,3,·,4,20*,
NC(=O)[C@H]1OC(O)[C@H](O)[C@@H](O)[C@@H]1O (stereo partly specified),4,·,·,·,·,
COc1ccccc1NC(=O)COC(=O)c1c(NC(C)=O)sc(C)c1C,19*,-41,·,-2,6,
CC(=O)c1cccc(NC(=O)CCn2c(=S)oc3ccccc32)c1,29*,1,-2,-1,12,
Cc1ccc(C)c(CN2C(=O)C3CCCN3c3ccc(C#N)cc32)c1 (stereo unspecified),49*,-11,2,4,36*,
CCCCCC[C@@H](CCC)C(=O)O,0,·,·,·,·,
SMILES,Rev-erbA mod,NR2E3 ag-1,NR2E3 ag-2,PG9 binder,NR1D1 mod conf,others
COC(=O)C1CCN(C(=O)c2cc3c(=O)n4cccc(C)c4nc3n2Cc2ccccc2)CC1,40*,-29,3,-3,23*,
O=C(CSc1ccc(-c2ccncc2)nn1)c1ccc(Cl)cc1,-28,-5,1,-3,·,
O=C1c2cccc3c(N4CCCCC4)ccc(c23)C(=O)N1c1ccc(O)cc1,0,-28,1,-4,·,
Cc1ccc(-n2nnnc2SCC(=O)Nc2ccc3c(c2)OCCO3)cc1C,7,-9,-1,0,·,
O=C(CSc1nnc(COc2ccccc2)n1-c1ccc(Cl)cc1)Nc1ccccc1-c1ccccc1,1,·,·,·,·,
CO[C@H]([C@H](C)/C=C/N(C)C=O)[C@@H](C)C(O)CC[C@H](C)[C@H](O)[C@H](C)[C@H]1OC(=O)/C=C/C(C)=C/C[C@H](O)C[C@@H]2C=CC[C@@H](C[C@H](OC)[C@@]3(CO3)[C@@H](OC)C[C@@H](OC)[C@@H]1C)O2 (stereo partly specified),-2,·,·,·,·,
CN1CCN(c2ccc3c(c2)Oc2ccccc2CN(Cc2cn(Cc4ccc(C(F)(F)F)cc4)nn2)S3(=O)=O)CC1,2,·,·,·,·,
Cc1ccc(-c2nnn3c2nc(Cl)c2ccccc23)cc1,-2,-53,·,0,·,
COc1ccccc1-c1nc(SCC(=O)N(C)c2ccccc2)c2c(=O)n(C)c(=O)n(C)c2n1,81*,2,4,0,46*,RORg DNA counter=>40
Cc1ccc2nc(-c3ccc(NC(=S)NC(=O)CC(C)C)cc3)sc2c1,22*,-77,0,1,10,
Cc1ccn2c(NC3CCCCC3)c(-c3cccc(SC4CCCCC4)c3)nc2c1,3,7,·,1,·,
O=C1CN(c2nc(-c3ccccc3)c3cc(Cl)ccc3n2)c2ccccc2N1,32*,15,-2,-2,-1,
CN(C)S(=O)(=O)c1cccc(C(=O)N/N=C\c2ccccc2[N+](=O)[O-])c1,-1,·,·,·,·,
COc1ccc(C(=O)Nc2ccccc2-c2nnn(CC(N)=O)n2)cc1,96*,-15,·,-1,81*,RORg DNA counter=>40
Cc1cc(C)c2cc(C#N)c(SCC(=O)Nc3ccc4c(c3)OCO4)nc2c1,62*,-8,0,4,196*,RORg DNA counter=>40
CN(C)c1ncnc2c1ncn2[C@H]1CN(Cc2cccs2)C[C@@H](CO)O1,24*,-40,·,0,-1,
O=C(c1cccs1)N1CCN(c2nc3ccccc3s2)CC1,5,-47,-1,0,·,
O=C(NCc1ccccn1)c1ccc(Cn2c(=S)[nH]c3ccccc3c2=O)cc1,0,-6,8,-3,·,
COc1ccc(Cn2ccc3ccc(-c4ccc5ccn(C(=O)c6ccc(C)cc6)c5c4)cc32)cc1,37*,·,·,·,45*,RORg DNA counter=>40
CC(COc1cc(F)cc(C#N)c1)CN1CCC(C(O)(c2ccccc2)c2ccccc2)CC1 (stereo unspecified),-1,·,·,·,·,
CCOC(=O)[C@]12CCCC3=C1N(CCC3)C(=O)[C@@H](CC(=O)NCCc1ccccc1OC)C2,7,·,·,·,·,
CCCCOc1ncnc2c1[nH]c1ccc(OC)cc12,-3,·,2,0,·,
COc1cccc(C(C)(O)c2nc(-c3ccc(OC)c(OC)c3)cs2)c1 (stereo unspecified),-7,-5,·,0,·,
O=S(=O)(c1ccc2nc(N3CCN(c4ccccc4F)CC3)ccc2c1)N1CCCCC1,41*,10,-1,0,31*,RORg DNA counter=>40
